For experiment [1], the target named is Muscarinic acetylcholine receptor M3 (Homo sapiens, UniProt P20309). Nature of the experiment: Displacement of [3H]-N-methyl-scopolamine from human muscarinic M3 receptor after 6 hrs by cell based assay. The gist of the method:
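Human M3 receptor-expressing cell membranes incubated up to 6 h at 37 °C with 1 nM [3H]N-methyl-scopolamine and serial dilutions of compound. Buffer 10 mM Hepes, 100 mM NaCl, 10 mM MgCl2, pH 7.4 at 37 °C. IC50 from displacement converted to Ki by Cheng–Prusoff.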

Experiment [2] has as its target T1, Beta-2 adrenergic receptor (Homo sapiens, UniProt P07550). Nature of the experiment: Agonist activity at human beta2-adrenoceptor expressed in HEK cells assessed as increase of cAMP level after 10 mins by radioimmunoassay. In kind it is functional, cell-based, HEK293. For orientation: Cyclic AMP is a second messenger, typically raised through Gs and lowered through Gi signalling.

The target in experiment [3] is T1, Beta-2 adrenergic receptor. Nature of the experiment: Displacement of [3H]-dihydroalprenolol from human beta2-adrenoceptor expressed in HEK cells after 4 hrs. In kind it is cell-based, HEK293. (In a radioligand displacement assay an active substance lowers the binding of a labelled ligand.)

SMILES strings stand for the structures.

This passage reports Ki and EC50 results from ChEMBL document CHEMBL1681687, “Discovery of muscarinic acetylcholine receptor antagonist and beta 2 adrenoceptor agonist (MABA) dual pharmacology molecules” (Bioorg Med Chem Lett, 2011).

The Ki is a dissociation constant, usually derived from enzyme kinetics or from competition with a known ligand. The low end stands for tighter binding, the high end for weaker binding. The term EC50 denotes the concentration at which the effect is half-maximal.

Sequence of Muscarinic acetylcholine receptor M3 (P20309 whole entry): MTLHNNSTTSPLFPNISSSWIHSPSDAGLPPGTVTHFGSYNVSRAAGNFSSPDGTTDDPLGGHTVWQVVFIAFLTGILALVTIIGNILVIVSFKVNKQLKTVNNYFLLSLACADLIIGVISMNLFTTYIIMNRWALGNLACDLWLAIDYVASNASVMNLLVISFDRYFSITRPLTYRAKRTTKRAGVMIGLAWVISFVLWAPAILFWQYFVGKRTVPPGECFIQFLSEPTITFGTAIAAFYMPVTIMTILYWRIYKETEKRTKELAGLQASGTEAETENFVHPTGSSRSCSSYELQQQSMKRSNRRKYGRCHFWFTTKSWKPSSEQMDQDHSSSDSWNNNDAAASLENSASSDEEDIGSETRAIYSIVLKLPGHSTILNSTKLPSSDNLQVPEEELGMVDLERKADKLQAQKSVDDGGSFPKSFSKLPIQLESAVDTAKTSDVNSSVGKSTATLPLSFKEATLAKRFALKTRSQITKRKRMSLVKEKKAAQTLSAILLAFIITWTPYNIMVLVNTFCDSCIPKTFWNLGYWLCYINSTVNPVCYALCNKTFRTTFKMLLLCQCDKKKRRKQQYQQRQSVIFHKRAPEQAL
T1 sequence (P07550 whole entry): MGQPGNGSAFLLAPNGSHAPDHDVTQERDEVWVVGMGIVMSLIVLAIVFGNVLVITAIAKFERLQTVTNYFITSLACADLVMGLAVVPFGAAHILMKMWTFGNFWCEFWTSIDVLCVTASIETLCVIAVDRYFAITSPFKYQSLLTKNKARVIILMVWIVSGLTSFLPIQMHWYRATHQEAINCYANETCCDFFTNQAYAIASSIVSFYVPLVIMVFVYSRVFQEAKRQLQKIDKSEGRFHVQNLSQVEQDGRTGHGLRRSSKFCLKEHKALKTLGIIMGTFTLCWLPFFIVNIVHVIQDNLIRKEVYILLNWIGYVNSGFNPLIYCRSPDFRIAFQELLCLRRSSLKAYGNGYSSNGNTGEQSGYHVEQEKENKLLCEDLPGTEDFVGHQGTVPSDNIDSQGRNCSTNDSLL

In the case of `O=C(Nc1ccccc1-c1ccccc1)OC1CCNCC1`, in experiment [1], the affinity corresponds to a Ki of 46 nM.

With `CN1CCC(OC(=O)Nc2ccccc2-c2ccccc2)CC1`, in experiment [1], the affinity corresponds to a Ki of 22 nM.

As to `CCN1CCC(OC(=O)Nc2ccccc2-c2ccccc2)CC1`, the Ki in experiment [1] amounted to 55 nM.

Turning to `CCCN1CCC(OC(=O)Nc2ccccc2-c2ccccc2)CC1`, in experiment [1], the Ki worked out at 77 nM.

In experiment [1], `CCCCN1CCC(OC(=O)Nc2ccccc2-c2ccccc2)CC1` gave a Ki of 17 nM.

Molecule `CCCCCN1CCC(OC(=O)Nc2ccccc2-c2ccccc2)CC1` came in with a Ki in experiment [1] of 14 nM.

In experiment [1], `CCCCCCN1CCC(OC(=O)Nc2ccccc2-c2ccccc2)CC1` returned a Ki of 4.8 nM.

Molecule `CCCCCCCN1CCC(OC(=O)Nc2ccccc2-c2ccccc2)CC1` gave a Ki in experiment [1] of 5.1 nM.

`CCCCCCCCN1CCC(OC(=O)Nc2ccccc2-c2ccccc2)CC1` displayed a Ki in experiment [1] of 7 nM.

Turning to `CCCCCCCCCN1CCC(OC(=O)Nc2ccccc2-c2ccccc2)CC1`, the Ki in experiment [1] is 9.5 nM.

Turning to `CCCCCCCCCCN1CCC(OC(=O)Nc2ccccc2-c2ccccc2)CC1`, affinity in experiment [1] was put at a Ki of 25 nM.

As to `CCCCCCCCCCCN1CCC(OC(=O)Nc2ccccc2-c2ccccc2)CC1`, the Ki in experiment [1] stood at 48 nM.

`NCCN1CCC(OC(=O)Nc2ccccc2-c2ccccc2)CC1` returned a Ki in experiment [1] of 50 nM.

The molecule `NCCCN1CCC(OC(=O)Nc2ccccc2-c2ccccc2)CC1` came in with a Ki in experiment [1] of 67 nM.

For the molecule `NCCCCN1CCC(OC(=O)Nc2ccccc2-c2ccccc2)CC1`, the affinity in experiment [1] corresponds to a Ki of 84 nM.

Take `NCCCCCN1CCC(OC(=O)Nc2ccccc2-c2ccccc2)CC1`: the affinity in experiment [1] corresponds to a Ki of 98 nM.

In the case of `NCCCCCCN1CCC(OC(=O)Nc2ccccc2-c2ccccc2)CC1`, in experiment [1], the Ki amounted to 19 nM.

Turning to `NCCCCCCCN1CCC(OC(=O)Nc2ccccc2-c2ccccc2)CC1`, the Ki in experiment [1] is 0.53 nM.

As for `NCCCCCCCCN1CCC(OC(=O)Nc2ccccc2-c2ccccc2)CC1`, in experiment [1], the affinity corresponds to a Ki of 1.8 nM.

Consider `NCCCCCCCCCN1CCC(OC(=O)Nc2ccccc2-c2ccccc2)CC1`, for which the affinity in experiment [1], expressed as Ki, was 0.75 nM.

In turn, `NCCCCCCCCCCN1CCC(OC(=O)Nc2ccccc2-c2ccccc2)CC1` had a Ki in experiment [1] of 1.6 nM.

In the case of `NCCCCCCCCCCCN1CCC(OC(=O)Nc2ccccc2-c2ccccc2)CC1`, the affinity in experiment [1], expressed as Ki, was 2.5 nM.

For `NCCCCCCCCCCCCN1CCC(OC(=O)Nc2ccccc2-c2ccccc2)CC1`, affinity in experiment [1] was put at a Ki of 2.6 nM.

Take `O=C(Nc1ccccc1-c1ccccc1)OC1CCN(CCCNC[C@H](O)c2ccc(O)c3[nH]c(=O)ccc23)CC1`: in experiment [2], the EC50 was 1.3 nM. The Ki in experiment [1] came to 28 nM; in experiment [3], 19 nM.

For `O=C(Nc1ccccc1-c1ccccc1)OC1CCN(CCCCCCCNC[C@H](O)c2ccc(O)c3[nH]c(=O)ccc23)CC1`, in experiment [2], the EC50 came out at 1.1 nM. In addition, the results for the Ki in experiment [1] and in experiment [3] were 0.74 nM and 10 nM, respectively.

Take `O=C(Nc1ccccc1-c1ccccc1)OC1CCN(CCCCCCCCNC[C@H](O)c2ccc(O)c3[nH]c(=O)ccc23)CC1`: in experiment [2], the EC50 was found to be 0.32 nM. The Ki in experiment [1] stood at 0.32 nM; in experiment [3], 3.4 nM.

Take `O=CNc1cc([C@@H](O)CNCCCCCCCCCN2CCC(OC(=O)Nc3ccccc3-c3ccccc3)CC2)ccc1O`: the EC50 in experiment [2] turned out to be 2.6 nM. In addition, the Ki came out at 0.14 nM in experiment [1] and 21 nM in experiment [3].

As to `O=C(Nc1ccccc1-c1ccccc1)OC1CCN(CCCCCCCCCNC[C@H](O)c2ccc(O)c(CO)c2)CC1`, in experiment [2], the concentration for a half-maximal effect (EC50) was determined as 14 nM. Moreover, the Ki in experiment [1] came out at 0.14 nM; in experiment [3], 61 nM.

With `NC(=O)C(c1ccccc1)(c1ccccc1)[C@@H]1CCN(CCCCCCCCCNCC(O)c2ccc(O)c3[nH]c(=O)ccc23)C1` (stereo not given in full), the EC50 in experiment [2] came out at 3.3 nM. For the same molecule, the Ki in experiment [1] amounted to 32 nM; in experiment [3], 60 nM.

In the case of `O=C(Nc1ccccc1-c1ccccc1)NC1CCN(CCCCCCCCCNCC(O)c2ccc(O)c3[nH]c(=O)ccc23)CC1` (stereo not given), the EC50 in experiment [2] came out at 8.4 nM. For the same molecule, the Ki stood at 7.5 nM in experiment [1] and 115 nM in experiment [3].

For `O=C(Nc1ccccc1-c1ccccc1)O[C@H]1C[N+]2(CCCCCCCCCNCC(O)c3ccc(O)c4[nH]c(=O)ccc34)CCC1CC2` (stereo not given in full), the EC50 in experiment [2] is 8.9 nM. Further, the Ki in experiment [1] turned out to be 140 nM; in experiment [3], 123 nM.

For `C[N+]1(CCCCCCCCCNC[C@H](O)c2ccc(O)c3[nH]c(=O)ccc23)[C@@H]2C[C@H](OC(=O)C(O)(c3cccs3)c3cccs3)C[C@@H]1[C@H]1O[C@H]12` (stereo not given in full), the EC50 in experiment [2] came out at 0.9 nM. For the same molecule, the figures for the Ki in experiment [1] and in experiment [3] were 4.6 nM and 36 nM, respectively.
